Laboratory results taken from ChEMBL document CHEMBL4613265, “Novel Human Neutral Sphingomyelinase 2 Inhibitors as Potential Therapeutics for Alzheimer's Disease” (J Med Chem, 2020).
The source made the active and inactive calls. The calls are words filed in the database; no cut-off is given here.

Experiments:
HL-60 = assay: Cytotoxicity against human HL60 cells by XTT assay; assay type: cell-based
[1] = AUClast in 5XFAD transgenic B6SJLF1/J mouse brain at 10 mg/kg, ip by LC-MS/MS analysis; assay type: ADME, organism-based
How it was run: (§1)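 Hemizygous 5XFAD mice aged 11 months received one terminal ip dose of 10 mg/kg in NMP–Tween 80–saline (2.5:5:92.5 v/v/v). […] Extraction by acetonitrile protein precipitation with losartan as internal standard, then LC–MS/MS. Noncompartmental analysis: Cmax and Tmax observed; AUC to 6 h by log–linear trapezoidal rule.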

[2] = molecular target: Phosphatidylinositol 4-kinase alpha (Homo sapiens) (UniProt P42356); assay: Inhibition of PI4K3alpha (unknown origin)
Chain of Phosphatidylinositol 4-kinase alpha (Homo sapiens) (P42356 whole entry, looked up): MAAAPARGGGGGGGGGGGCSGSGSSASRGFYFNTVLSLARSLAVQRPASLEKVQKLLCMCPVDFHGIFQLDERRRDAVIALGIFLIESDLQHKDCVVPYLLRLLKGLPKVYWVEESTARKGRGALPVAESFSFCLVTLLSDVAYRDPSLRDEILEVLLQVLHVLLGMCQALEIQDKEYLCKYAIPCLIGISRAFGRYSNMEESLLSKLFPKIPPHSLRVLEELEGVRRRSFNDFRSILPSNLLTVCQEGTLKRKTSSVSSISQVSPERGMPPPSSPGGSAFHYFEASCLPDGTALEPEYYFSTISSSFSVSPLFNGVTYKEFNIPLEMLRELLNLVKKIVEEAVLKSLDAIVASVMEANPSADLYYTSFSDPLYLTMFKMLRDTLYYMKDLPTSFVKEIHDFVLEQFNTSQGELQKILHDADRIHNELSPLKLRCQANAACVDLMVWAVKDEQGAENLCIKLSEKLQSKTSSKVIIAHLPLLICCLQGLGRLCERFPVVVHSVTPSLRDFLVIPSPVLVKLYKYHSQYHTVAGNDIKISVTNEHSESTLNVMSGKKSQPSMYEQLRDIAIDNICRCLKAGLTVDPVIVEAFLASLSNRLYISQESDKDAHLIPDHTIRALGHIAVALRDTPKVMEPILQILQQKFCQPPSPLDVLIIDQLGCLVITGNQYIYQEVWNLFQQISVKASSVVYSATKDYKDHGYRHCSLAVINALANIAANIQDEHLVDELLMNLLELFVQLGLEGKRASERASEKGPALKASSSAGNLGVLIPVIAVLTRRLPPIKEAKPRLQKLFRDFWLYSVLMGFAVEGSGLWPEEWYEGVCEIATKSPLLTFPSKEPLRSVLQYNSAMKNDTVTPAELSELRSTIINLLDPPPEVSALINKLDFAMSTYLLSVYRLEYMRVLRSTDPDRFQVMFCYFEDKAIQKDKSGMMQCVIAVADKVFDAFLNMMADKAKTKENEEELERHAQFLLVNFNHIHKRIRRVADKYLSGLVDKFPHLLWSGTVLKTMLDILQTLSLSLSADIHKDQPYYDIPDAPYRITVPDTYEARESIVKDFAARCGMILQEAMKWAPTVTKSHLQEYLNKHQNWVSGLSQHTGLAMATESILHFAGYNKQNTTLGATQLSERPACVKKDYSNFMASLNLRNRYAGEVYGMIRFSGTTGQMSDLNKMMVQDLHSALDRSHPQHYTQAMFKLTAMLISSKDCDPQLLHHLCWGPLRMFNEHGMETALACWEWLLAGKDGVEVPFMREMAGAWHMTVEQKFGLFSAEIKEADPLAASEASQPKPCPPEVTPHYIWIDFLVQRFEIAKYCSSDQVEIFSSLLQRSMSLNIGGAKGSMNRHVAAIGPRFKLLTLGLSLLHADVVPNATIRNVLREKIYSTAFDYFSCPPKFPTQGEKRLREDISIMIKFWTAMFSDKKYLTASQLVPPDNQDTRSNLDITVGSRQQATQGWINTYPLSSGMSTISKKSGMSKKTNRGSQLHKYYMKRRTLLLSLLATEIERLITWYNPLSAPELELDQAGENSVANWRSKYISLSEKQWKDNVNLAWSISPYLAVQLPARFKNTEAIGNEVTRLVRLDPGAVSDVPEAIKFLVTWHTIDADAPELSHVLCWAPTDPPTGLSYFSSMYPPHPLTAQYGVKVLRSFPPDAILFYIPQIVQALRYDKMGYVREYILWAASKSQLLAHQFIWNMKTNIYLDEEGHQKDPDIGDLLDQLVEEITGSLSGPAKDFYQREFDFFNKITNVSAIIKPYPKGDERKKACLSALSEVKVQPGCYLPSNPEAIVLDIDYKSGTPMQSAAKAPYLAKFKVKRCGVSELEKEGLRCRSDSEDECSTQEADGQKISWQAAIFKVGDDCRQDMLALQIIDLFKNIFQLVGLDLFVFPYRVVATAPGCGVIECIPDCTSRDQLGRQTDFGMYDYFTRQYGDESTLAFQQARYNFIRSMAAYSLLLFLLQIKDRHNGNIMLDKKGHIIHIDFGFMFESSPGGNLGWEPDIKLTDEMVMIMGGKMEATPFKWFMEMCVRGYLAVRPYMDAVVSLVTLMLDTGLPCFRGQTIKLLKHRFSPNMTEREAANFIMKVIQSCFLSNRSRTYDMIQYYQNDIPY

[3] = Drug metabolism in mouse liver microsomes assessed as CYP450-mediated O-dealkylation at 1 uM measured after 60 mins in presence of NADPH generating system by LC-MS/MS analysis; assay type: ADME; settings: 1 h
How it was run: (§2)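 Mouse or human liver microsomes at 0.2 mg/mL, compound at 1 μM final. Controls run without cofactors. Quenched at 60 min with cold acetonitrile containing internal standard; read as % remaining.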

[4] = AUClast in 5XFAD transgenic B6SJLF1/J mouse plasma at 10 mg/kg, ip by LC-MS/MS analysis; assay type: ADME, organism-based; how it was run: as §1
Cytochrome P450 [5] = assay: Drug metabolism in human liver microsomes assessed as CYP450-mediated O-dealkylation at 1 uM measured after 60 mins in presence of NADPH generating system by LC-MS/MS analysis; assay type: ADME; settings: 1 h; how it was run: as §2
Cytochrome P450 [6] = assay: Drug metabolism in human liver microsomes assessed as CYP450-mediated O-demethylated metabolite formation at 1 uM measured after 60 mins in presence of NADPH generating system by LC-MS/MS analysis; assay type: ADME; settings: 1 h
HeLa S3 = assay: Cytotoxicity against human HeLaS3 cells by XTT assay; assay type: cell-based
[7] = Cmax in 5XFAD transgenic B6SJLF1/J mouse plasma at 10 mg/kg, ip by LC-MS/MS analysis; assay type: ADME, organism-based; set-up: dose 10 mg/kg, route intraperitoneal; how it was run: as §1
Mus musculus [8] = assay: Suppression of cognitive dysfunction in 5XFAD transgenic B6SJLF1/J mouse model of Alzheimer's disease assessed as increase in freezing behavior response to 1000 Hz tone conditioned stimulus at 10 mg/kg, ip administered daily for 5 months measured during 120 secs of testing by contextual fear conditioning assay; assay type: functional, organism-based
How it was run: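 Dosed daily ip at 10 mg/kg (vehicle 5% DMSO/5% Tween 80/90% PBS) from 3 months, n = 13–16, then tested at 8 months. Day 1: 240 s in chamber with two pairings of a 30 s 1000 Hz tone and a 2 s 0.5 mA footshock, at 120 and 180 s. Day 2: contextual test, 300 s in same chamber. Day 3: novel box for 240 s with tone during last 120 s. Read-out: freezing.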

[9] = Tmax in 5XFAD transgenic B6SJLF1/J mouse brain at 10 mg/kg, ip by LC-MS/MS analysis; assay type: ADME, organism-based; how it was run: as §1
[10] = Cmax in 5XFAD transgenic B6SJLF1/J mouse brain at 10 mg/kg, ip by LC-MS/MS analysis; assay type: ADME, organism-based; set-up: dose 10 mg/kg, route intraperitoneal; how it was run: as §1
HepG2 = assay: Cytotoxicity against human HepG2 cells by XTT assay; assay type: cell-based
CCRF-CEM = assay: Cytotoxicity against human CCRF-CEM cells by XTT assay; assay type: cell-based
[11] = molecular target: Phosphatidylinositol 4-kinase beta (Homo sapiens, UniProt Q9UBF8); assay: Inhibition of PI4K3beta (unknown origin)
Chain of Phosphatidylinositol 4-kinase beta (Q9UBF8 whole entry): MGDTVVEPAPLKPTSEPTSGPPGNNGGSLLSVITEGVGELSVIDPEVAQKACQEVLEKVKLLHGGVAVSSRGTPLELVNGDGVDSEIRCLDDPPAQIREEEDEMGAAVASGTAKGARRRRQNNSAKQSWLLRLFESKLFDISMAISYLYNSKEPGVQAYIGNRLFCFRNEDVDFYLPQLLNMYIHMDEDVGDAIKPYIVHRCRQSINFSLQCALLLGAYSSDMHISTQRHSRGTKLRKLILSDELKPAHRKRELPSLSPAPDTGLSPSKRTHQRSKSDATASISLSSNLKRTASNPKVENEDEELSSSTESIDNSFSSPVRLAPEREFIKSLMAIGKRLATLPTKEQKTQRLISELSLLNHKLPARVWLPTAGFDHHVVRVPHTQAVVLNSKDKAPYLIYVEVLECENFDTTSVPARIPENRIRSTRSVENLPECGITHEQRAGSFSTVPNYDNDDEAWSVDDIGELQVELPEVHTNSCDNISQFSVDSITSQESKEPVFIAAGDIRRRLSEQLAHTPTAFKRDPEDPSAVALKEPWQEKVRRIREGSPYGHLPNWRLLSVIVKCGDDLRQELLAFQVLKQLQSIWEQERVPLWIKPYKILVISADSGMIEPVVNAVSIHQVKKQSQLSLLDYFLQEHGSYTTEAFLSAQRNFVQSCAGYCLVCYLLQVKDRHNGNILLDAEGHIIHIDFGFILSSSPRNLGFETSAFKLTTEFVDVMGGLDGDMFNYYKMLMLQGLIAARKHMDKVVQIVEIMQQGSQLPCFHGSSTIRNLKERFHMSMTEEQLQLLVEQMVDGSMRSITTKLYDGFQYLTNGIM

[12] = Tmax in 5XFAD transgenic B6SJLF1/J mouse plasma at 10 mg/kg, ip by LC-MS/MS analysis; assay type: ADME, organism-based; how it was run: as §1
Mus musculus [13] = assay: Suppression of cognitive dysfunction in 5XFAD transgenic B6SJLF1/J mouse model of Alzheimer's disease assessed as body weight gain at 10 mg/kg, ip administered daily for 5 months measured during compound dosing; assay type: functional, organism-based
How it was run: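 Male and female hemizygous 5XFAD and WT littermates were dosed from age 3 months with 10 mg/kg ip daily or vehicle (5% DMSO, 5% Tween 80, 90% PBS), n = 13–16. Body weight was followed to study day 150 (8 months). Groups were compared by two-way ANOVA.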

[14] = Stability in mouse liver microsomes assessed as parent compound remaining at 1 uM measured after 60 mins in absence of NADPH by LC-MS/MS analysis; assay type: ADME, Microsome; settings: liver microsomes, read-out: Stability
How it was run: (§3)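 Cofactor-free control for cofactor-independent degradation. Mouse or human liver microsomes at 0.2 mg/mL, 1 μM compound (final), 100 mM potassium phosphate at pH 7.4, no NADPH regenerating system. Adding microsomes started the reaction; run in triplicate. Sampled at 60 min and quenched with three volumes of ice-cold acetonitrile spiked with internal standard.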

[15] = Stability in human liver microsomes assessed as parent compound remaining at 1 uM measured after 60 mins in absence of NADPH by LC-MS/MS analysis; assay type: ADME, Microsome; settings: liver microsomes, read-out: Stability; how it was run: as §3

Row | Structure (SMILES) | Activity (HL-60) | AUC(0-t) [1] [µM·h] | inhibition [2] | Drug metabolism [3] | AUC(0-t) [4] [µM·h] | Drug metabolism (Cytochrome P450 [5]) | Drug metabolism (Cytochrome P450 [6]) | Activity (HeLa S3) | Cmax [7] [µM] | Activity (Mus musculus [8]) | Tmax [9] [min] | Cmax [10] [µM] | Activity (HepG2) | Activity (CCRF-CEM) | IC50 [11] [µM] | Tmax [12] [min] | Activity (Mus musculus [13]) | remaining at 1 h, 1 µM [14] [%] | remaining at 1 h, 1 µM [15] [%]
1 | COc1ccc(-c2c(C)nc3c(N4CC[C@@H](NC(=O)Oc5ccccc5)C4)cc(C)nn23)cc1OC | Non-Toxic | 13 | inactive | Metabolite_Detected | 22.1 | Metabolite_Detected | Metabolite_Detected | Non-Toxic | 7.7 | Active | 30 | 3.89 | Non-Toxic | Non-Toxic | > 10 | 15 | Active |  | 
2 | COc1ccc(-c2c(C)nc3c(N4CC[C@@H](NC(C)=O)C4)cc(C)nn23)cc1OC | Non-Toxic |  | inactive |  |  |  |  | Non-Toxic |  |  |  |  | Non-Toxic | Non-Toxic | > 10 |  |  | > 95 | > 95
